Eleven compounds from ChEMBL document CHEMBL1137007, “Synthesis of 4-substituted pyrido[2,3-d]pyrimidin-4(1H)-one as analgesic and anti-inflammatory agents” (Bioorg Med Chem Lett, 2009) can be followed below.

The test system of data set [1] is Rattus norvegicus. The experiment in a line: Antiinflammatory activity in rat assessed as inhibition of carrageenan-induced paw oedema at 10 mg/kg, po after 30 mins. On the set-up: scale not given: the % may be the effect or the level left. Type of data set: functional. Summed up: (§1)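 Rats, six per group, were dosed orally (10 or 20 mg/kg, suspension in 1% carboxymethyl cellulose) before carrageenan paw injection. Paw volume was read by mercury-displacement plethysmography just before and 30 min, 1, 2 and 3 h after carrageenan. %inhibition = 100[1 − (a − x)/(b − y)], with the test group's pre/post volumes set against the vehicle control group's. Reported as mean ± SEM (n = 6) with ANOVA.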
In general terms: In the carrageenan paw model, swelling and tenderness develop within hours.

The subject of data set [2] is Rattus norvegicus. The experiment in a line: Antiinflammatory activity in rat assessed as inhibition of carrageenan-induced paw oedema at 20 mg/kg, po after 30 mins. On the set-up: scale not given: the % may be the effect or the level left. Type of data set: functional. Put shortly:
as §1

The test system of data set [3] is Rattus norvegicus. As to the kind of experiment: Antiinflammatory activity in rat assessed as inhibition of carrageenan-induced paw oedema at 10 mg/kg, po after 1 hr. Set-up: scale not given: the % may be the effect or the level left. It is filed as functional. Summed up:
as §1

The subject of data set [4] is Rattus norvegicus. The experiment in a line: Antiinflammatory activity in rat assessed as inhibition of carrageenan-induced paw oedema at 20 mg/kg, po after 1 hr. Set-up: scale not given: the % may be the effect or the level left. Type of data set: functional. Summed up: as §1
The subject of data set [5] is Rattus norvegicus. As to the kind of experiment: Antiinflammatory activity in rat assessed as inhibition of carrageenan-induced paw oedema at 10 mg/kg, po after 2 hrs. Type of data set: functional. Set-up: scale not given: the % may be the effect or the level left. Summed up:
as §1

Data set [6] relates to Rattus norvegicus. The experiment in a line: Antiinflammatory activity in rat assessed as inhibition of carrageenan-induced paw oedema at 20 mg/kg, po after 2 hrs. Type of data set: functional. Set-up: scale not given: the % may be the effect or the level left. Put shortly: as §1
In data set [7] the test system is Rattus norvegicus. The experiment in a line: Antiinflammatory activity in rat assessed as inhibition of carrageenan-induced paw oedema at 10 mg/kg, po after 3 hrs. On the set-up: scale not given: the % may be the effect or the level left. It is filed as functional. Put shortly:
as §1

Data set [8] deals with Rattus norvegicus. The experiment in a line: Antiinflammatory activity in rat assessed as inhibition of carrageenan-induced paw oedema at 20 mg/kg, po after 3 hrs. It is filed as functional. On the set-up: scale not given: the % may be the effect or the level left. Summed up: as §1
In data set [9] the test system is Rattus norvegicus. The experiment in a line: Toxicity in Wistar albino rat assessed as ulcer index at 20 mg/kg, ip administered once daily for 3 days. Set-up: dose 20 mg/kg, route intraperitoneal. Type of data set: organism-based. The conditions noted are these: in vivo, 72 h. Put shortly:
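Wistar albino rats of either sex (150–200 g), six per group, housed at 25 °C, 45–55% RH, 12-h light/dark cycle and acclimatized one week. Dosing was intraperitoneal as a suspension in 10% v/v Tween-80, with a vehicle-only control group. Animals were fasted 36 h, then pylorus-ligated (Shay method) on day 4 and sacrificed 4 h later for ulcer index. Values are mean ± SEM (n = 6), analysed by one-way ANOVA.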

The subject of data set [10] is Mus musculus. As to the kind of experiment: Analgesic activity in Wister albino mice at 10 mg/kg, po after 1 hr by tail-flick test.
In data set [11] the test system is Mus musculus. As to the kind of experiment: Analgesic activity in Wister albino mice at 20 mg/kg, po after 1 hr by tail-flick test. (In hot-plate and tail-flick tests a longer latency is read as antinociception.)
Data set [12] deals with Mus musculus. The experiment in a line: Analgesic activity in Wister albino mice at 10 mg/kg, po after 2 hrs by tail-flick test.
The subject of data set [13] is Mus musculus. The experiment in a line: Analgesic activity in Wister albino mice at 20 mg/kg, po after 2 hrs by tail-flick test.
Data set [14] has as its system Mus musculus. As to the kind of experiment: Analgesic activity in Wister albino mice at 10 mg/kg, po after 3 hrs by tail-flick test.
Data set [15] relates to Mus musculus. As to the kind of experiment: Analgesic activity in Wister albino mice at 20 mg/kg, po after 3 hrs by tail-flick test.
Data set [16] has as its system Mus musculus. The experiment in a line: Analgesic activity in Wister albino mice at 10 mg/kg, po after 30 mins by tail-flick test.
The test system of data set [17] is Mus musculus. The experiment in a line: Analgesic activity in Wister albino mice at 20 mg/kg, po after 30 mins by tail-flick test.

Each structure is given as a SMILES string.

Turning to `Nc1nc(=O)[nH]c2nc3[nH]c(=S)[nH]c(=O)c3c(-c3ccc(N4CCCCC4)cc3)c12`, the Activity in [1] amounted to 33%; in [2], 40%; in [3], 39%; in data set [4], 46%; in data set [5], 43%; in data set [6] it was 48%. The Activity in data set [7] is 29%; in data set [8], 35%; in data set [10], 43%; in data set [11] it was 51%; in [12], 46%; in data set [13], 53%. The Activity in data set [14] was determined as 33%; in [15], 44%; in data set [16], 39%; in [17], 48%. The UI in data set [9] is on record as 0.72.

Regarding `CN1CCN(c2ccc(-c3c4c(=O)[nH]c(=S)[nH]c4nc4[nH]c(=S)sc(=N)c34)cc2)CC1`, the Activity in data set [1] is 31%; in [2] it was 39%; in [3], 32%; in data set [4], 40%; in data set [5], 37%; in data set [6], 46%. Also, the Activity was 22% in data set [7]; 31% in data set [8]; 35% in [10]; 46% in [11]; 38% in [12]; 49% in data set [13]. Besides, the Activity was found to be 29% in [14], 38% in data set [15], 32% in [16] and 42% in data set [17]. The UI in data set [9] is 0.85.

Regarding `Nc1nc(=S)[nH]c2nc3[nH]c(=S)[nH]c(=O)c3c(-c3ccc(N4CCOCC4)cc3)c12`, the Activity in data set [1] stood at 33%; in data set [2], 39%; in data set [3] it was 40%; in data set [4], 46%; in data set [5] it was 43%; in data set [6], 49%. In addition, the Activity in [7] is reported as 29%; in data set [8] it was 38%; in data set [10], 45%; in data set [11], 49%; in data set [12], 49%; in data set [13], 55%. The Activity in data set [14] was determined as 33%; in data set [15], 46%; in [16], 42%; in data set [17], 48%. Besides, the UI in data set [9] is on record as 0.67.

Take `Cc1nc2nc3[nH]c(=S)[nH]c(=O)c3c(-c3ccc(N4CCCCC4)cc3)c2c(=O)[nH]1`: the Activity in [1] was found to be 29%; in [2], 36%; in [3], 33%; in [4], 39%; in [5], 34%; in data set [6], 41%. Further, the Activity in data set [7] is 26%; in [8], 34%; in data set [10], 43%; in [11], 56%; in data set [12], 48%; in data set [13], 56%. Further, the Activity turned out to be 35% in data set [14], 42% in data set [15], 37% in data set [16] and 48% in data set [17]. For the same compound, the UI in data set [9] was determined as 0.9.

For `O=c1[nH]cnc2nc3[nH]c(=S)[nH]c(=O)c3c(-c3ccc(N4CCOCC4)cc3)c12`, the Activity in data set [1] is 31%; in data set [2] it was 39%; in data set [3] it was 36%; in data set [4], 42%; in [5], 38%; in [6], 46%. The Activity in data set [7] is given as 29%; in data set [8], 36%; in data set [10], 38%; in data set [11], 47%; in data set [12], 45%; in data set [13] it was 53%. Further, the Activity in data set [14] is listed as 29%; in [15], 36%; in data set [16], 30%; in data set [17], 44%. For the same compound, the UI in data set [9] came out at 0.86.

`Nc1ncnc2nc3[nH]c(=S)[nH]c(=O)c3c(-c3ccc(N4CCOCC4)cc3)c12`: the Activity in [1] amounted to 35%; in data set [2], 43%; in data set [3] it was 40%; in [4] it was 47%; in data set [5] it was 42%; in data set [6] it was 49%. Also, the Activity turned out to be 30% in data set [7]; 38% in data set [8]; 43% in data set [10]; 57% in data set [11]; 46% in [12]; 58% in [13]. Moreover, the Activity in data set [14] turned out to be 27%; in data set [15], 36%; in data set [16], 38%; in [17] it was 55%. Besides, the UI in data set [9] amounted to 0.7.

Turning to `CN1CCN(c2ccc(-c3c4c(N)ncnc4nc4[nH]c(=S)[nH]c(=O)c34)cc2)CC1`, the Activity in data set [1] worked out at 35%; in [2], 43%; in [3] it was 37%; in [4] it was 48%; in data set [5] it was 38%; in [6], 50%. Besides, the Activity in [7] came out at 31%; in [8] it was 38%; in [10], 43%; in data set [11], 58%; in data set [12] it was 45%; in data set [13], 58%. In addition, the Activity is given as 36% in data set [14], 43% in data set [15], 39% in data set [16] and 50% in data set [17]. The UI in [9] is recorded as 0.69.

On to `N=c1sc(=S)[nH]c2nc3[nH]c(=S)[nH]c(=O)c3c(-c3ccc(N4CCCCC4)cc3)c12`, for which the Activity is 33% in [1]; 37% in data set [2]; 38% in data set [3]; 40% in data set [4]; 39% in data set [5]; 46% in data set [6]. In addition, the Activity in data set [7] turned out to be 25%; in data set [8], 33%; in data set [10], 42%; in data set [11], 53%; in data set [12], 48%; in data set [13], 56%. For the same compound, the Activity in data set [14] was 34%; in data set [15], 39%; in data set [16] it was 38%; in [17], 51%. In addition, the UI in data set [9] is 0.73.

As to `Nc1nc(=S)[nH]c2nc3[nH]c(=S)[nH]c(=O)c3c(-c3ccc(N4CCCCC4)cc3)c12`, in [9], the UI stood at 0.69.

Consider `O=c1[nH]cnc2nc3[nH]c(=S)[nH]c(=O)c3c(-c3ccc(N4CCCCC4)cc3)c12`, for which the Activity was determined as 30% in data set [1]; 35% in [2]; 34% in data set [3]; 41% in data set [4]; 38% in data set [5]; 44% in data set [6]. Moreover, the Activity in [7] amounted to 27%; in data set [8] it was 32%; in data set [10], 36%; in [11], 50%; in data set [12] it was 45%; in data set [13], 55%. The Activity in [14] was 33%; in [15] it was 39%; in [16] it was 32%; in [17] it was 40%. In addition, the UI in data set [9] turned out to be 0.89.

On to `N=c1sc(=S)[nH]c2nc3[nH]c(=S)[nH]c(=O)c3c(-c3ccc(N4CCOCC4)cc3)c12`, for which the Activity was 25% in data set [1]; 30% in data set [2]; 28% in data set [3]; 34% in data set [4]; 31% in [5]; 42% in data set [6]. In addition, the Activity in data set [7] is 21%; in data set [8] it was 30%; in data set [10] it was 41%; in data set [11] it was 53%; in data set [12], 44%; in [13], 56%. Moreover, the Activity was found to be 32% in [14], 44% in data set [15], 39% in data set [16] and 49% in [17]. In data set [9], the UI was 0.89.
